Laboratory results: ChEMBL document CHEMBL4715734, “Discovery of the Potent and Selective M1 PAM-Agonist N-[(3R,4S)-3-Hydroxytetrahydro-2H-pyran-4-yl]-5-methyl-4-[4-(1,3-thiazol-4-yl)benzyl]pyridine-2-carboxamide (PF-06767832): Evaluation of Efficacy and Cholinergic Side Effects” (J Med Chem, 2016)
Values after ≈ are worked out from the molar mass of the structure shown.

Tests used:
[1] = Toxicity in male Beagle dog assessed as decrease in QTc interval at 3 mg/kg, po administered as single dose observed upto 9 hrs post last dose by telemetry; assay type: organism-based, Canis lupus familiaris; details: in vivo
In short: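 Crossover telemetry study in dogs at three oral doses (0.3, 1 and 3 mg/kg), N=4. Endpoints were blood pressure, maximum systolic left ventricular pressure, LV +dP/dt max, activity, heart rate, and RR, QT and QTc intervals, followed up to 9 h post dose.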

[2] = Toxicity in dog assessed as side-to-side head movements at 45 mg/kg, po using spray-dried dispersion formulation measured after 45 mins; assay type: organism-based, Canis lupus familiaris; details: in vivo, 0.75 h
[3] = Toxicity in dog assessed as emesis at 45 mg/kg, po using spray-dried dispersion formulation measured after 45 mins; assay type: organism-based, Canis lupus familiaris; details: in vivo, 0.75 h
In short: (§1)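 Dogs received single escalating oral doses as a spray-dried dispersion (10% drug loading with HPMCAS-M). The dispersion was suspended in 0.5 wt% methylcellulose/0.5 wt% HPMCAS in 20 mM tris buffer, pH 7.4. One dog per sex per dose was used, and clinical signs were recorded.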

[4] = Toxicity in dog assessed as salivation at 45 mg/kg, po using spray-dried dispersion formulation measured after 45 mins; assay type: organism-based, Canis lupus familiaris; details: in vivo, 0.75 h
[5] = Toxicity in dog assessed as emesis at 15 mg/kg, po using spray-dried dispersion formulation; assay type: organism-based, Canis lupus familiaris; details: in vivo; in short: as §1
[6] = Toxicity in dog assessed as induction of watery feces at 5 mg/kg, po using spray-dried dispersion formulation; assay type: organism-based, Canis lupus familiaris; details: in vivo
[7] = Toxicity in dog assessed as induction of loose stool at 0.3 mg/kg, po using spray-dried dispersion formulation; assay type: organism-based, Canis lupus familiaris; details: in vivo
[8] = fAUC (0 to 24 hrs) in rat at 15 mg/kg, po administered for 14 days; assay type: ADME, organism-based; details: in vivo, 336 h, time 14 day
In short: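 2-week repeat oral dosing in rats, 0.5% methylcellulose formulation; N=4/sex/dose; doses 3, 10, 30 (males)/15 (females) mg/kg; unbound exposures reported per dose and sex.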

[9] = Unbound plasma concentration in […] in Sprague-Dawley rat model at 3.2 mg/kg, sc measured after 1.67 hrs; assay type: ADME, organism-based; details: in vivo
In short: (§2)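 Randomly selected animals (N=2/dose) at the end of the rat PPI study, T = 1.67 h. Dosed subcutaneously as a suspension in 0.5% methylcellulose in water. Plasma and brain concentrations were averaged.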

[10] = Unbound plasma concentration in […] in Sprague-Dawley rat model at 1 mg/kg, sc measured after 1.67 hrs; assay type: ADME, organism-based; details: in vivo; in short: as §2
[11] = Unbound plasma concentration in […] in Sprague-Dawley rat model at 0.32 mg/kg, sc measured after 1.67 hrs; assay type: ADME, organism-based; details: in vivo; in short: as §2
[12] = Unbound plasma concentration in scopolamine-induced Wistar rat model at 0.32 mg/kg, po measured after 1 hr; assay type: ADME, organism-based; details: in vivo
In short: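 Plasma sampled 1 h after oral dosing in satellite animals (N=2/dose) given the same dosing solution as the water-maze study (suspension in 0.5% methylcellulose in water); unbound concentration reported as the group average.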

[13] = Unbound brain concentration in scopolamine-induced Wistar rat model at 0.1 mg/kg, po measured after 1 hr; assay type: ADME, organism-based; details: in vivo
[14] = Unbound brain concentration in amphetamine-induced C57BL/6J mouse model of hyperlocomotion at 1 mg/kg, sc measured after 1 hr; assay type: ADME, organism-based; details: in vivo
In short: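 Satellite PK animals from the mouse aLMA study, N=2/dose. Dosed subcutaneously with a solution in 5/15/80 DMSO/Solutol/water. Plasma and brain were sampled at T = 1 h.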

[15] = Unbound plasma concentration in CD-1 mouse at 1 mg/kg, sc measured after 2 hrs by LC-MS/MS analysis; assay type: ADME, organism-based; details: in vivo
[16] = biological target: Dual 3',5'-cyclic-AMP and -GMP phosphodiesterase 11A (Homo sapiens, UniProt Q9HCR9); experiment: Inhibition of PDE11A4 (unknown origin)
[17] = Fraction unbound in C57BL/6 mouse plasma; assay type: ADME, cell-free
[18] = Fraction unbound in rat brain; assay type: ADME, cell-free
[19] = Ratio of fAUC in monkey brain to plasma; assay type: ADME, cell-free, Macaca mulatta; details: rhesus monkey, brain and plasma; read-out: Ratio AUC
[20] = Clearance in rat at 1 mg/kg, iv administered as single bolus dose; assay type: ADME, organism-based; details: in vivo
[21] = Ratio of fAUC in rat brain to plasma; assay type: ADME, cell-free; details: brain and plasma, read-out: Ratio AUC
[22] = Aqueous solubility of compound at pH 6.5; assay type: physicochemical; details: buffer
[23] = Permeability of compound in MDCKII-LE cells; assay type: ADME, cell-based, Canis lupus familiaris; details: dog, MDCK; read-out: permeability
[24] = Toxicity in rat assessed as histopathological changes at 3 to 30 mg/kg, po administered for 14 days; assay type: organism-based; details: in vivo, 336 h, dose 3-30 mg/kg, time 14 day
In short: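 Two-week repeat-dose toxicity study in rats. Oral dosing in 0.5% methylcellulose at 3, 10, 30 (males)/15 (females) mg/kg, N=4/sex/dose. Food intake, body weight gain and histopathology were assessed.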

[25] = Ratio of fAUC in CD-1 mouse brain to plasma at 1 to 10 mg/kg, sc measured after 2 hrs by LC-MS/MS analysis; assay type: ADME, organism-based; details: brain and plasma, dose 1-10 mg/kg, read-out: Ratio AUC
[26] = Toxicity in dog assessed as convulsion at 45 mg/kg, po using spray-dried dispersion formulation measured after 45 mins; assay type: organism-based, Canis lupus familiaris; details: in vivo, 0.75 h; in short: as §1
[27] = fCmax in dog at 45 mg/kg, po using spray-dried dispersion formulation; assay type: ADME, organism-based, Canis lupus familiaris; details: in vivo
[28] = Toxicity in po dosed dog assessed as NOAEL using spray-dried dispersion formulation; assay type: organism-based, Canis lupus familiaris; details: in vivo
[29] = biological target: T1, Muscarinic acetylcholine receptor M1 (Homo sapiens) (UniProt P11229); experiment: Binding affinity to human muscarinic M1 receptor stably expressed in CHO cells assessed as increase in intracellular calcium level measured after 10 mins by Fluo-8AM dye based FLIPR TETRA method; assay type: cell-based; details: filed as positive allosteric modulator
T1 sequence (whole entry): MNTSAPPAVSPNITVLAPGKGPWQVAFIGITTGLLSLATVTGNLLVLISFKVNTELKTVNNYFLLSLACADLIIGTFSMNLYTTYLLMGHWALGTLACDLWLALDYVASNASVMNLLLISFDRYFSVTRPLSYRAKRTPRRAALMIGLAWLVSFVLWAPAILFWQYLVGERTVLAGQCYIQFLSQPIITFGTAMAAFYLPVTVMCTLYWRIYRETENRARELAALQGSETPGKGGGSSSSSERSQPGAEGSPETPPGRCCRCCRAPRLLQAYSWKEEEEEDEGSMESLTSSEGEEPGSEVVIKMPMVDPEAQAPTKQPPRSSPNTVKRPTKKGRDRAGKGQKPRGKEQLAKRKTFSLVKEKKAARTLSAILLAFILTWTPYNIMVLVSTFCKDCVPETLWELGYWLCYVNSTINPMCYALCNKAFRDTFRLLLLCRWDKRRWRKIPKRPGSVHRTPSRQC

[30] = biological target: Muscarinic acetylcholine receptor M3 (Homo sapiens, UniProt P20309); experiment: Positive allosteric modulation of human recombinant muscarinic M3 receptor stably expressed in CHO cells assessed as increase in Ach-induced accumulation of intracellular calcium level upto 10 uM incubated for 10 mins followed by addition of Ach at EC20 concentration by Fluo-8AM dye based FLIPR TETRA method
Muscarinic acetylcholine receptor M3, sequence (P20309 whole entry): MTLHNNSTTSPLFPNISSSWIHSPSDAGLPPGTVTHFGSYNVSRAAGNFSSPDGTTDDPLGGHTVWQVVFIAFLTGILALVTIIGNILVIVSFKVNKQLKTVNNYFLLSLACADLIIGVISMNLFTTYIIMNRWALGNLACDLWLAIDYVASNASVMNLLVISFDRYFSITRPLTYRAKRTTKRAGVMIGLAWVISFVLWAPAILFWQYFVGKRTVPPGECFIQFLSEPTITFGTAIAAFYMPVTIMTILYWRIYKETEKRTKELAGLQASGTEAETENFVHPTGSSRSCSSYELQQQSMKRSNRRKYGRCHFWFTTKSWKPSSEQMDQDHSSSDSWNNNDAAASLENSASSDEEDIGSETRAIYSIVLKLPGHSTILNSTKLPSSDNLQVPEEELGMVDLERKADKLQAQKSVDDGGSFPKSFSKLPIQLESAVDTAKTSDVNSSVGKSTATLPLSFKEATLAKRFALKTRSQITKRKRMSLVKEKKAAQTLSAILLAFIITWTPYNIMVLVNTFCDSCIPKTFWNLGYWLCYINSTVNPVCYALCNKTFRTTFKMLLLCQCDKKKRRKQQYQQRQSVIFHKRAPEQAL

Dual 3',5'-cyclic-AMP and -GMP phosphodiesterase 11A, sequence (Q9HCR9 whole entry): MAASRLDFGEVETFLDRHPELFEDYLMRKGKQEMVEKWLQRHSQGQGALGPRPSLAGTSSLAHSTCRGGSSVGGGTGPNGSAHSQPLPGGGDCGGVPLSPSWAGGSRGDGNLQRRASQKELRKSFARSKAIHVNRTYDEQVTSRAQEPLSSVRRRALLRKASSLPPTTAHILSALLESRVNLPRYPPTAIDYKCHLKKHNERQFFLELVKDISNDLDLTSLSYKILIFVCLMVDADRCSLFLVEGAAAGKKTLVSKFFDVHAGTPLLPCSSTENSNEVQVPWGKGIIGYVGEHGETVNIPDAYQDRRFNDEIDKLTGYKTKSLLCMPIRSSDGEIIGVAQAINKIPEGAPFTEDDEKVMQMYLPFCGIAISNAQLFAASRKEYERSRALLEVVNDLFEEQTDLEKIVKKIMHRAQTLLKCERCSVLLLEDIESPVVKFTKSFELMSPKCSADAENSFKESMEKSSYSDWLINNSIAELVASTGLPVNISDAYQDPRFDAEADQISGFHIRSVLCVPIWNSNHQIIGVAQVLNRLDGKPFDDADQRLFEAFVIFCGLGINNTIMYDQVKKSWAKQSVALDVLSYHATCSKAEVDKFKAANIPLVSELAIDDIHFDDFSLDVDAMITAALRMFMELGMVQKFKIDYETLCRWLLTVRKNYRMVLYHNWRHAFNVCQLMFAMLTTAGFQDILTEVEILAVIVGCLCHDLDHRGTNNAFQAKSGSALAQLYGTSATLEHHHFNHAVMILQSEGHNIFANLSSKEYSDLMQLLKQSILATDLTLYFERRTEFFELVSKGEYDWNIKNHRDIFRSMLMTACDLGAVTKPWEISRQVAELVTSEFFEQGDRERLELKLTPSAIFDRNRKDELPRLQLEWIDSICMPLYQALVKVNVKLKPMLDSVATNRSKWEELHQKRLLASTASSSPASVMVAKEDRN

- fAUC [8]: 9.768 µM·h
- Cp(f) [9]: 123 nM
- Cp(f) [10]: 45.6 nM
- Cp(f) [11]: 11.9 nM
- Cp(f) [12]: 3.7 nM
- Drug uptake(free) [13]: 0.31 nM
- Drug uptake(free) [14]: 18.5 nM
- Cp(f) [15]: 42.1 nM
- IC50 [16]: 4.94 µM
- Fu [17]: 2.9%
- Fu [18]: 4%
- Kp uu [19]: 0.51
- clearance [20]: 3.29 mL/min/kg
- Kp uu [21]: 0.34
- solubility [22]: 2.7 µg/mL (≈ 6.59 µM)
- Papp [23]: 22 ×10⁻⁶ cm/s
- Kp uu at 2 h [25]: 0.34
- fCmax [27]: 952 nM
- Ka [29]: 2 µM
- Activity [30]: Not Active
SMILES: Cc1cnc(C(=O)N[C@H]2CCOC[C@@H]2O)cc1Cc1ccc(-c2cscn2)cc1
- Activity [1]: Toxic
- Activity [2]: Toxic
- Activity [3]: Toxic
- Activity [4]: Toxic
- Activity [5]: Toxic
- Activity [6]: Toxic
- Activity [7]: Toxic
- Activity [24]: Non-Toxic
- Activity [26]: Toxic
- NOAEL [28]: 5 mg/kg
